Consider 20 compounds from ChEMBL document CHEMBL1146142, “Synthesis of miltirone analogues as inhibitors of Cdc25 phosphatases” (Bioorg Med Chem Lett, 2006).

Experiment [1] concerns the target T1, Tyrosine-protein phosphatase non-receptor type 1 (Homo sapiens, UniProt P18031).
T1 sequence (P18031 whole entry): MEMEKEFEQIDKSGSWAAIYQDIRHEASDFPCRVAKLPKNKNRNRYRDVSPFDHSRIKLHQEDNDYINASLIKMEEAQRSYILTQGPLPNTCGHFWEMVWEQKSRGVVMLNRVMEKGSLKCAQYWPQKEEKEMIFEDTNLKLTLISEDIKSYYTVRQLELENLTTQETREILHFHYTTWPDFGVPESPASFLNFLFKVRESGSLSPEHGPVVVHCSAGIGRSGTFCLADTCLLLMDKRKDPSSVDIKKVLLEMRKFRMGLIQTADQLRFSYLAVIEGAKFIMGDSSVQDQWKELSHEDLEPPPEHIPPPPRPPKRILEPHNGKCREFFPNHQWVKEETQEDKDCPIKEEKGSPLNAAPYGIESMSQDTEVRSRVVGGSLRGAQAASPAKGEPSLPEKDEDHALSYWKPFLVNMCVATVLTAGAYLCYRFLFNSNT
Briefly: Inhibitory activity against human PTP1B. Summed up: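 GST–PTP1B (30–40 nM) in 50 mM MOPs pH 6.5 with 2 mM DTT, 1 mM EDTA and 2% DMSO. Substrate was 2 mM pNPP.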

Experiment [2] addresses T2, M-phase inducer phosphatase 2 (Homo sapiens, UniProt P30305).
T2 sequence (P30305 whole entry): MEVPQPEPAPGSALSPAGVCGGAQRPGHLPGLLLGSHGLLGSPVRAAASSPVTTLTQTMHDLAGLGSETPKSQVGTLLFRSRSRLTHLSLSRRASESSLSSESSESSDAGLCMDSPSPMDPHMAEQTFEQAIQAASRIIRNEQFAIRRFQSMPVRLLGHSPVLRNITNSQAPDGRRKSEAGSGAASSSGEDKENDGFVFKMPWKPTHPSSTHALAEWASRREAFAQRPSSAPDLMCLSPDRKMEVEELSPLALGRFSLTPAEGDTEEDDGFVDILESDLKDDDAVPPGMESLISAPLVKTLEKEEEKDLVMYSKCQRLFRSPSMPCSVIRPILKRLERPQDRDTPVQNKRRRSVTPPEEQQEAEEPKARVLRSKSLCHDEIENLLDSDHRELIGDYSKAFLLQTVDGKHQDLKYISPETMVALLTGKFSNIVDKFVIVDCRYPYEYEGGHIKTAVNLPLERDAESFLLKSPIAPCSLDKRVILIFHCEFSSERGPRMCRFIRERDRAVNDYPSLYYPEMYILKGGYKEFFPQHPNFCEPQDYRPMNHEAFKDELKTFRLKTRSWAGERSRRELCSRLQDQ
Description: Inhibitory activity against human Cdc25B phosphatase.

The next experiment concerns A549. Briefly: Cytotoxicity against A549 cell line. The experiment is classed as functional, cell-based. As to conditions: Homo sapiens; call rule not given here. In outline: (§1)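 Tumor cells trypsinized and seeded at 3000 cells/well; after attachment, exposed to a range of compound concentrations for 72 h. MTT (5 mg/mL) was added and incubated 3 h, then medium was removed and formazan dissolved in DMSO. Absorbance read at 550 nm with […] reference.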

The test system of another experiment is HCT-116. Description: Cytotoxicity against HCT116 cell line. It counts as functional, cell-based. Particulars: Homo sapiens. Summed up: as §1
Experiment [3] deals with T3, M-phase inducer phosphatase 1 (Homo sapiens, UniProt P30304).
T3 sequence (P30304 whole entry): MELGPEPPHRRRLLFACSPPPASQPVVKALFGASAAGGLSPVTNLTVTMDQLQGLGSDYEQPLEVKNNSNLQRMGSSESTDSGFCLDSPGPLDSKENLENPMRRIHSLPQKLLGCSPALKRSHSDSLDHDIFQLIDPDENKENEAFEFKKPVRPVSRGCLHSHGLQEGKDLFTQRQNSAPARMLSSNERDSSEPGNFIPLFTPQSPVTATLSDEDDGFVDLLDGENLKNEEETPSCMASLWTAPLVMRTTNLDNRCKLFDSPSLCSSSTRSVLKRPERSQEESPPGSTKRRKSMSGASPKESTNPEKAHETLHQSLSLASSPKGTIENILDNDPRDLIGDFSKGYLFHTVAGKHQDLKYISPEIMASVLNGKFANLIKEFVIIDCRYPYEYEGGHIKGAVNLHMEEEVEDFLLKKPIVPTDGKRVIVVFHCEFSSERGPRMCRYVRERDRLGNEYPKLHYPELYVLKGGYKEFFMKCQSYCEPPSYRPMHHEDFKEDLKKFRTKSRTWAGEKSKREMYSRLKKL
Briefly: Inhibitory activity against human Cdc25A phosphatase.

Molecules are shown by their SMILES. Some results are limits rather than exact numbers.

On to `COc1ccc(NC2=C(C(C)C)C(=O)C(=O)c3c2ccc2c3CCCC2(C)C)cc1`, for which the concentration for half-maximal inhibition (IC50) result in experiment [1] was “Not Active”; in experiment [2] (read-out: IC50) it was 4.09 µM; with A549 it was 9.19 µM; in the experiment on HCT-116, 5.51 µM; in experiment [3] (read-out: IC50), 11.8 µM.
Take `CC(C)C1=C(Sc2ccc(Br)cc2)c2ccccc2C(=O)C1=O`: the 50% inhibitory concentration (IC50) in experiment [1] (read-out: IC50) was 7.57 µM; in experiment [2] (read-out: IC50), 3.63 µM; in the experiment on A549, 5.93 µM; with HCT-116 it was 5.85 µM; in experiment [3] (read-out: IC50) it was 5.43 µM.
Turning to `CC(C)C1=C(Nc2ccc([N+](=O)[O-])cc2)c2ccccc2C(=O)C1=O`, the concentration for half-maximal inhibition (IC50) in experiment [1] (read-out: IC50) was 19.1 µM; in experiment [2] (read-out: IC50) it was 5.33 µM; in the experiment on A549 it was 6.59 µM; in the experiment on HCT-116, 2.39 µM; in experiment [3] (read-out: IC50), 6.87 µM.
As to `Cc1ccc(NC2=C(C(C)C)C(=O)C(=O)c3ccccc32)cc1`, the IC50 is 19.6 µM in experiment [1] (read-out: IC50); 4.53 µM in experiment [2] (read-out: IC50); 8.2 µM with A549; 6.16 µM in the experiment with HCT-116; 7.06 µM in experiment [3] (read-out: IC50).
With `CC(C)C1=C(Nc2ccccc2)c2ccccc2C(=O)C1=O`, the IC50 entry in experiment [1] was “Not Active”; in experiment [2] (read-out: IC50) it was 8.71 µM; in the experiment on A549, 25 µM; with HCT-116 it was 8.22 µM; in experiment [3] (read-out: IC50), 10.9 µM.
`CC(C)C1=C(Nc2ccc([N+](=O)[O-])cc2)c2ccc3c(c2C(=O)C1=O)CCCC3(C)C`: the concentration for half-maximal inhibition (IC50) entry in experiment [1] is “Not Active”; in experiment [2] it was “Not Active”; with A549, 5.34 µM; in the experiment with HCT-116 it was 7.1 µM; in experiment [3], “Not Active”.
For `Cc1ccc(NC2=C(C(C)C)C(=O)C(=O)c3c2ccc2c3CCCC2(C)C)cc1`, the IC50 entry in experiment [1] was “Not Active”; in experiment [2] (read-out: IC50), 7.54 µM; in the experiment on A549 it was 4.25 µM; with HCT-116 it was 24.9 µM; in experiment [3] (read-out: IC50), 27.6 µM.
For the compound `CC(C)C1=C(Sc2ccccc2)c2ccccc2C(=O)C1=O`, the half-maximal inhibitory concentration (IC50) in experiment [1] (read-out: IC50) was 13.7 µM; in experiment [2] (read-out: IC50), 10.9 µM; in the experiment on A549, 7.59 µM; in the experiment with HCT-116, 8.03 µM; in experiment [3] (read-out: IC50), 5.86 µM.
Regarding `CC(C)C1=C(Sc2ccccc2)c2ccc3c(c2C(=O)C1=O)CCCC3(C)C`, the IC50 in experiment [1] (read-out: IC50) is 10.4 µM; in experiment [2] (read-out: IC50), 5.07 µM; in the experiment on A549, 26.6 µM; with HCT-116, 5.75 µM; in experiment [3] (read-out: IC50), 3.97 µM.
In the case of `CC(=O)Nc1ccc(SC2=C(C(C)C)C(=O)C(=O)c3ccccc32)cc1`, the IC50 in experiment [1] (read-out: IC50) was found to be 7.63 µM; in experiment [2] (read-out: IC50), 13.8 µM; in the experiment on A549 it was 7.36 µM; with HCT-116, 6.32 µM; in experiment [3] (read-out: IC50) it was 21.9 µM.
Regarding `CC(C)C1=C(Sc2ccc(Br)cc2)c2ccc3c(c2C(=O)C1=O)CCCC3(C)C`, the IC50 in experiment [1] (read-out: IC50) was 7.19 µM; in experiment [2] (read-out: IC50), 3.78 µM; in the experiment with A549, 5.07 µM; with HCT-116, 4.94 µM; in experiment [3] (read-out: IC50), 20.3 µM.
As to `CC(C)C1=C(Sc2ccc(F)cc2)c2ccc3c(c2C(=O)C1=O)CCCC3(C)C`, the IC50 in experiment [1] (read-out: IC50) came out at 4.55 µM; in experiment [2] (read-out: IC50), 2.58 µM; in the experiment with A549, 1.25 µM; in the experiment with HCT-116 it was 5.71 µM; in experiment [3] (read-out: IC50), 22.1 µM.
With `COc1ccc(NC2=C(C(C)C)C(=O)C(=O)c3ccccc32)cc1`, the 50% inhibitory concentration (IC50) result is “Not Active” in experiment [1]; 4.63 µM in experiment [2] (read-out: IC50); 87 µM with A549; 4.04 µM with HCT-116; 4.9 µM in experiment [3] (read-out: IC50).
Regarding `CC(C)C1=C(c2ccccc2)c2ccccc2C(=O)C1=O`, the IC50 entry in experiment [1] was “Not Active”; in experiment [2] (read-out: IC50), 3.23 µM; with A549, 24.7 µM; in the experiment with HCT-116 it was 29.6 µM; in experiment [3] (read-out: IC50) it was 7.83 µM.
As for `CC(=O)Nc1ccc(SC2=C(C(C)C)C(=O)C(=O)c3c2ccc2c3CCCC2(C)C)cc1`, the half-inhibitory concentration (IC50) in experiment [1] (read-out: IC50) turned out to be 9.05 µM; in experiment [2] (read-out: IC50), 4.85 µM; in the experiment on A549, 15.4 µM; with HCT-116, 5.18 µM; in experiment [3] (read-out: IC50), 5.96 µM.
In the same order, the values of `CC(C)C1=C(c2ccccc2)c2ccc3c(c2C(=O)C1=O)CCCC3(C)C` are 4.11 µM, 3.16 µM, 6.24 µM, 6.28 µM and 3.96 µM.
On to `CC(C)C1=C(Nc2ccccc2)c2ccc3c(c2C(=O)C1=O)CCCC3(C)C`, for which the IC50 was determined as 27.2 µM in experiment [1] (read-out: IC50); 3.99 µM in experiment [2] (read-out: IC50); 19.1 µM in the experiment on A549; 6.25 µM in the experiment with HCT-116; 8.81 µM in experiment [3] (read-out: IC50).
In the same order, the values of `CC(C)C1=C(Sc2ccc(F)cc2)c2ccccc2C(=O)C1=O` are 7.22 µM, 7.55 µM, 20.4 µM, 20.8 µM and 12.8 µM.
For the compound `CC(C)C1=Cc2ccccc2C(=O)C1=O`, the half-inhibitory concentration (IC50) result in experiment [1] was “Not Active”; in experiment [2] (read-out: IC50) it was 24.1 µM; with A549, 4.14 µM; in the experiment with HCT-116 it was 4 µM; in experiment [3] (read-out: IC50), 11.2 µM.
Turning to `CC(C)C1=Cc2ccc3c(c2C(=O)C1=O)CCCC3(C)C` [MILTIRONE], the concentration for half-maximal inhibition (IC50) result in experiment [1] is “Not Active”; in experiment [2], “Not Active”; in the experiment with A549, 24.6 µM; in the experiment with HCT-116, 12.4 µM; in experiment [3] (read-out: IC50), over 70.8 µM.
